# Hsp70 activator – Hsp70 transcriptional activation, primary screen. 0.04% of 200,000 active. HeLa Hsp70 promoter luciferase reporter, luminescence; scaled: vehicle 0, proteasome-inhibitor control 100%. activation, % at 10 µM;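 active means activation above the mean across all tested compounds plus 3 SD, cutoff set per campaign, cut at about 5.5% in these data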;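 further: 100% = MG132 at 30 µM as the positive control and 0% = DMSO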
# NPY-Y1 antag – blocks the human neuropeptide Y Y1 receptor. HEK293-CNG Y1 cells, membrane potential fluorescence; NPY at EC95, then isoproterenol. inhibition, % at 3.6 µM. 1% of 200,000 active. P25929;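 active means inhibition above the campaign mean inhibition of all tested compounds plus 3 SD, cut at about 20% in these data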;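 further: 0% = DMSO wells given NPY plus isoproterenol and 100% = isoproterenol alone without NPY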
#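 Test system: HEK293 cells co-expressing NPY Y1 receptor and cyclic-nucleotide gated channel; Also added: NPY (25 nM), isoproterenol (1 µM), Ro 20-1724 (25 µM); Compound dosing: one concentration, 3.6 µM, in 0.4% DMSO; Timing: dye 3 h, compound 60 min room temperature, stimulation 45 min; Technique: Membrane-potential fluorescent dye readout.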
# NPY1 pot ag – human NPY-Y1 potentiation or agonism, primary screen. P25929. NPY-Y1 expressing cells, potentiator/agonist activation. activation, % at 3.6 µM. 0.37% of 220,000 active; in the data active means activation above about 33%, passing the limit was not always enough;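 further: cells stimulated with NPY at EC10 then isoproterenol at EC100; 0% = low agonist plus stimulus and 100% = saturating agonist plus stimulus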
# NPY-Y2 antag – blocks the human neuropeptide Y Y2 receptor. P49146. NPY-Y2 expressing cells, antagonist mode. 0.99% of 140,000 active. inhibition, % at 2.7 µM; in the data active means inhibition above about 17%;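 further: 0% = vehicle with agonist challenge and 100% = reference antagonist with challenge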
# Target sequence (P49146 whole entry, looked up): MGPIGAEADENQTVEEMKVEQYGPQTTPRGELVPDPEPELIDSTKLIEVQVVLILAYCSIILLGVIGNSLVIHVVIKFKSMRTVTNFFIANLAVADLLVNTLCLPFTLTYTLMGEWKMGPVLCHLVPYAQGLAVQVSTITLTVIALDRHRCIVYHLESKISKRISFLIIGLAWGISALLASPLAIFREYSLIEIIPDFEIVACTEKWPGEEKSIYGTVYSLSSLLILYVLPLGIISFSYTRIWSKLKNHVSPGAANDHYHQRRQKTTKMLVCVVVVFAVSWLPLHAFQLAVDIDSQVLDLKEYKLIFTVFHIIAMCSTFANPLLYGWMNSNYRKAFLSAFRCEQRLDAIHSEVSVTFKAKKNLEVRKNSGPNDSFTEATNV
# Wee1 degr inh – blocks degradation of human Wee1 kinase; HeLa Luc-Wee1K328M stability, luciferase luminescence; 100% = proteasome inhibitor MG132 effect; P30291; AID 1321; 1.2% of 220,000 active; reporter increase, % at 5 µM;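 active means activation above the mean of all tested compounds plus 3 SD, set per screening run, cut at about 8.8% in these data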;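 further: cells exposed to compound for 20 h before luminescence read; 0% = DMSO alone and 100% = MG132 at 30 µM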
# NPY-Y2 PAM-ag – potentiates or activates human NPY-Y2 receptor; P49146; cells expressing NPY-Y2, potentiator/agonist read-out; 0.45% of 220,000 active; activation, % at 3.6 µM; in the data active means activation above about 27%;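 further: cells stimulated with NPY near EC25 plus isoproterenol at EC100; 0% = vehicle plus submaximal agonist and 100% = vehicle plus saturating agonist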
# NPY-Y1 pot conf – human NPY-Y1 potentiation or agonism, confirmation | shares compounds with NPY1 pot ag | cell-based NPY-Y1 potentiator/agonist assay | activation, % at 3.6 µM | 20% of 280 active; in the data active means activation above about 45%;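 further: cells challenged with NPY at its EC10 plus isoproterenol stimulus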
# NPY-Y2 counter – NPY-Y2 potentiation or agonism as NPY-Y1 counter-screen | HEK293-CNG cells, membrane-potential fluorescence (FLIPR), 1536-well | activation, % at 3.6 µM | 20% of 280 active | AID 1649 | shares compounds with NPY1 pot ag; in the data active means activation above about 33%
# NPY-Y1 agonist – human NPY-Y1 agonism as potentiator counter-screen; HEK293 Y1-CNGC, membrane potential fluorescence, agonist mode; AID 1697; shares compounds with NPY1 pot ag; activation, % at 3.6 µM; 50% of 280 active;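 active means percent activation above the mean of DMSO-only control wells plus 3 SD of those wells, cut at about 18% in these data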;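 further: cells challenged with isoproterenol plus Ro 20-1724 with no NPY in test wells; Y1 agonism lowers isoproterenol-driven cAMP and reduces probe fluorescence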
# NPY-Y2 ag – counter-screen for NPY-Y1 potentiators or agonists: agonists of NPY-Y2 | activation, % at 3.6 µM | HEK293 Y2-CNGC, membrane potential fluorescence, agonist mode | AID 1698 | shares compounds with NPY1 pot ag | 67% of 280 active;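 active means activation above the solvent-only control wells' mean plus 3 SD, cut at about 11% in these data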;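 further: 0% = DMSO with isoproterenol and 100% = 40 nM NPY maximal response; agonism lowers cAMP so well fluorescence drops in active wells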
# CNGC inh 2 – counter-screen for NPY-Y1 potentiators or agonists: CNG channel inhibitors. shares compounds with NPY1 pot ag. HEK293-CNG parental, isoproterenol cAMP, membrane potential fluorescence. inhibition, % at 3.6 µM. 42% of 280 active;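 active means inhibition above the mean of stimulated solvent-only control wells plus 3 SD, cut at about 22% in these data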;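 further: 0% = isoproterenol-stimulated DMSO wells and 100% = unstimulated DMSO wells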
# Active calls of the source: *; nt = no result shown. Compounds with a hit are over-represented: about 3% of the library has one in this group of screens.
SMILES,Hsp70 activator,NPY-Y1 antag,NPY1 pot ag,NPY-Y2 antag,Wee1 degr inh,NPY-Y2 PAM-ag,NPY-Y1 pot conf,NPY-Y2 counter,NPY-Y1 agonist,NPY-Y2 ag,CNGC inh 2
COC(=O)c1sccc1NC(=O)/C=C/c1c(Cl)cccc1Cl,0,3,-1,1,4,-5,nt,nt,nt,nt,nt
O=C1c2ccccc2C(=O)c2c([N+](=O)[O-])ccc(O)c21,nt,nt,52*,nt,6,-1,41,43*,29*,33*,36*
CCN1C(=O)/C(=C/C=C2\N(CC)c3cc(S(=O)(=O)N(C)C)ccc3N2c2ccccc2)SC1=S,nt,nt,50*,nt,1,18,57*,52*,51*,63*,39*
CC1CCN(c2ncnc3ccccc23)CC1,0,-6,40*,3,0,-6,-18,-5,-23,-10,-3
Cn1c(C(C#N)C2=C(Cl)C(=O)N(c3ccccc3)C2=O)nc2ccccc21 (stereo not given),0,-17,36*,-7,0,30,71*,60*,83*,72*,58*
Cc1cc(C(F)(F)F)n2nc(-c3sccc3-n3cccc3)cc2n1,0,5,-9,1,-1,-15,nt,nt,nt,nt,nt
CCOc1ccc(N2C(=O)C(CC(=O)Nc3ccc(F)cc3)N(Cc3ccccn3)C2=S)cc1 (stereo not given),0,-12,42*,nt,1,11,47*,32,35*,46*,41*
CC(C)n1c(NCc2ccc(N(C)C)cc2)nc2ccccc21,0,6,0,3,3,5,nt,nt,nt,nt,nt
O=C(Nc1ccc2c(c1)OCO2)N1CCCC1,0,2,7,nt,0,8,nt,nt,nt,nt,nt
CC(=O)c1cc(F)ccc1OCC(=O)N1CCN(c2ccc(F)cc2)CC1,0,-3,-5,nt,0,-6,nt,nt,nt,nt,nt
CC(=O)c1cccc(NC(=O)c2ccoc2C)c1,0,0,-7,nt,0,-6,nt,nt,nt,nt,nt
O=C(COc1ccc(S(=O)(=O)NC2CCCCC2)cc1Cl)N1CCN(c2ccccc2)CC1,0,-5,41*,-4,-2,15,8,8,-1,9,13
NS(=O)(=O)c1cc(C(=O)NCCc2ccccn2)ccc1Cl,nt,nt,96*,nt,3,-2,6,-1,-5,-4,3
CCN(CC)C(=O)c1ccccc1NS(C)(=O)=O,0,1,37*,nt,0,4,-6,-4,-4,5,-5
Cc1cc(S(=O)(=O)N2CCN(c3ccccc3C)CC2)ccc1F,0,8,-22,13,0,-12,nt,nt,nt,nt,nt
O=C(COc1ccc(Br)cc1Br)NC(=O)NC1CCCC1,0,-4,-26,nt,2,2,nt,nt,nt,nt,nt
CCn1nc(CC(=O)Nc2nnc(CC(=O)N3CCOCC3)s2)c2ccccc2c1=O,0,5,-28,3,-2,-4,nt,nt,nt,nt,nt
COc1ccccc1Oc1ccc2c(c1)C(=O)N(c1cccc3ncccc13)C2=O,0,-1,43*,1,2,24,1,12,1,-5,-13
Cc1cc(OC(F)F)ccc1NC(=O)Nc1ccc([N+](=O)[O-])cc1,-1,-13,59*,-6,0,29,36,29,25*,28*,31*
Cc1ccc(-c2nnc(-c3ccc(NC(=O)Cc4cccs4)cc3)o2)cc1,0,3,50*,0,-2,0,-22,-9,-13,3,0
O=C(CCC1CC(=O)Nc2ccccc21)NCc1ccc(F)cc1 (stereo not given),0,4,68*,-2,0,-26,0,-2,-1,-5,1
CC(C)(C)OC(=O)NCCCCCNC(=O)c1[nH]cnc1C(=O)N[C@@H](Cc1ccccc1)C(=O)OCc1ccccc1,0,-7,58*,nt,-3,30,47*,22,32*,19*,28*
COc1cc(OC)cc(C(=O)Nn2c(C)nc3ccccc3c2=O)c1,0,-4,0,-4,-3,-8,nt,nt,nt,nt,nt
N#C/C(=C(/O)c1ccc([N+](=O)[O-])s1)c1nc2ccccc2[nH]1,nt,nt,48*,nt,2,27,15,22,2,28*,-6
OC(COCc1ccco1)CN1CCN(C(c2ccccc2)c2ccccc2)CC1 (stereo not given),0,9,-2,4,-2,-17,nt,nt,nt,nt,nt
SMILES,Hsp70 activator,NPY-Y1 antag,NPY1 pot ag,NPY-Y2 antag,Wee1 degr inh,NPY-Y2 PAM-ag,NPY-Y1 pot conf,NPY-Y2 counter,NPY-Y1 agonist,NPY-Y2 ag,CNGC inh 2
Cc1ccc(Cl)cc1NC1=C/C(=N\S(=O)(=O)c2cccs2)c2ccccc2C1=O,0,-2,37,-7,0,3,nt,nt,nt,nt,nt
O=C(CN1c2ccccc2Sc2ccccc21)NNC(=O)Nc1cccc(Cl)c1,nt,nt,50*,nt,5,9,48*,30,45*,36*,40*
CC1(C)CCCN(C(=O)c2coc(=O)c(Br)c2)C1,0,6,-5,0,-2,3,nt,nt,nt,nt,nt
COc1ccc(-n2c(C)cc(/C=N/Nc3nnc(C)n3N)c2C)cc1,0,-2,-9,2,1,-2,nt,nt,nt,nt,nt
CC(C)(C)Nc1nc(Cl)nc(N(C#N)CN2C(=O)c3ccccc3S2(=O)=O)n1,0,-2,65*,nt,-1,9,46*,28,39*,29*,22*
Cc1cc(C)c(NC(=O)c2ccc(CN3CCc4ccccc4C3)cc2)c(C)c1,0,1,57*,8,0,7,-15,-9,6,-2,-14
CN(Cc1ccco1)S(=O)(=O)c1ccc2c(c1)CCN2C(=O)CCC(=O)O,0,-8,-7,0,0,8,nt,nt,nt,nt,nt
CC(=O)c1cccc(CN2CCCC(C(=O)c3ccc4c(c3)OCO4)C2)c1 (stereo not given),0,5,-16,nt,-2,-13,nt,nt,nt,nt,nt
CC1=C(C)/C(=N\OS(=O)(=O)c2ccccc2)C=CC1=O,1,-5,70*,3,1,12,-1,13,1,13*,0
Cc1cc2nc3c(nc2cc1C)C(O)=C3O,nt,nt,6,nt,-4,5,nt,nt,nt,nt,nt
